High-throughput results (PubChem)
NadD block: blocks S. aureus nicotinate mononucleotide adenylyltransferase | purified NadD enzyme, colorimetric absorbance read-out | inhibition, % at 20 µM | hit rate 0.78% among 360,000 | AID 602399; in the data active = inhibition above about 26%
Rce1 inh: yeast Ras-converting enzyme inhibition; hit rate 0.27% among 290,000; Q03530; calls only; yeast membranes, quenched prenylated peptide cleavage fluorescence; AID 2563;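 active = fall in fluorescence gain of 50% or more versus controls, with final raw signal at or below 3038400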;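 note: plate controls were neutral control wells for no effect and wells lacking membranes for full effect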
Target sequence (Q03530 whole entry, looked up): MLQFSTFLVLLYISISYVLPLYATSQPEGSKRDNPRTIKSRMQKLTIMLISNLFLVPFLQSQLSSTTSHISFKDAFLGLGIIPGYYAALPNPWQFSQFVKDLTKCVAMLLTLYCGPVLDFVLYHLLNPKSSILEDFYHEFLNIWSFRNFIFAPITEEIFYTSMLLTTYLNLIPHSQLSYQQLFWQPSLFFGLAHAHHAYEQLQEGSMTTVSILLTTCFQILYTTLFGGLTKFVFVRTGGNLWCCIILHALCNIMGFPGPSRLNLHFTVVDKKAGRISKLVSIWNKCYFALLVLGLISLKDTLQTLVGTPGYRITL
Pemphigus Ab inh: inhibitors of pemphigus antibody binding to human desmoglein-3; DSG3-coupled beads, scFv-anti-DSG3-GFP binding, flow cytometry; stronger effect = lower value; hit rate 0.48% among 310,000; P32926; binding (percent of control), % at 10 µM;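 active = binding more than 3 SD below its plate's average and above zero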
Tb MetRS inh: Trypanosoma brucei MetRS inhibition | purified T. brucei MetRS, ATP depletion, Kinase-Glo luminescence | inhibition, % at 11.9 µM | hit rate 0.4% among 360,000 | AID 624268;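 active = inhibition above a per-plate cutoff of the control wells' mean inhibition plus 3 SD, cut at about 5.5% in these data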;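 note: 0% = DMSO wells median and 100% = median of wells with control inhibitor compound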
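Material: T. brucei methionyl-tRNA synthetase, purified; reagent: substrates ATP, L-methionine and bulk Escherichia coli tRNA; dosing: 11.9 µM single point; timing: 15 min plus 2 h at 25 °C; detection: luminescence of leftover ATP; evaluation: % inhibition; control set: DMSO-only wells as low control; replicates: singlicate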
core dimer inh: blocks dimerization of HCV core protein; TR-FRET GST/Flag-core106 dimerization, 1536-well; inhibition, % at 5 µM; hit rate 0.33% among 300,000;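 active = inhibition above the mean of all tested compounds plus 3 SD, set per screening campaign, cut at about 45% in these data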
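System: GST-tagged and Flag-tagged HCV core protein residues 1-106 / Input: core106 proteins, GST 13.5 nM and Flag 17 nM / Buffer or medium: KF-containing HEPES buffer, pH 7.45, DTT, CHAPS, BSA / Probe or stimulus: Eu-anti-GST and XL665-anti-Flag labelled anti-tag antibodies / Schedule: 4 h, 22.5 °C incubation / Technique: TR-FRET 671 and 617 nm emission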
NadD inh conf: NadD (S. aureus) inhibition, single concentration confirmation; hit rate 13% among 2,000; shares compounds with NadD block; AID 624309; inhibition, % at 20 µM; purified S. aureus NadD, colorimetric enzyme assay; in the data active = inhibition mostly above about 42%, no sharp cut-off; inactive = mostly below about 42%
Numbers without * were called inactive; i = inactive; / = not tested or not shown; + = active, no number. This is a sample that favours compounds with a hit; in the whole collection about 1.9% have one here.

SMILES	NadD block	Rce1 inh	Pemphigus Ab inh	Tb MetRS inh	core dimer inh	NadD inh conf
CC1(c2nnc(-c3cccc(Cl)c3)o2)CC(c2cccc(F)c2)=NO1 (configuration not stated)	-7	+	104	0	9	/
COc1ccc(C(=O)NCCc2ccccc2)cc1[N+](=O)[O-]	2	i	98	0	0	/
CC(C)Cn1c(N)c(C(=O)COC(=O)c2cc(-c3ccco3)nc3ccccc23)c(=O)n(C)c1=O	53*	i	94	1	54*	20
Nc1c(C(=O)N/N=C/c2cccnc2)oc2nc(-c3ccccc3)cc(-c3ccco3)c12	7	i	92	2	5	/
Cc1ccc(C)n1NC(=O)c1ccccc1	0	i	102	0	2	/
O=C1CCCC2=C1C(c1cccs1)n1nc(SCc3ccc(C(=O)O)cc3)nc1N2 (configuration not stated)	-6	i	89	0	2	/
COc1ccc(C(=O)/C=C/Nc2ccc(S(=O)(=O)Nc3cc(OC)nc(OC)n3)cc2)c(OC)c1	32*	i	98	-1	18	43
Cc1ccccc1CSCC1Nc2ccc(C(=O)NCCc3ccccc3)cc2NC1=O (configuration not stated)	45*	/	145	1	/	74*
Cc1c(NC(=O)Cn2[nH]c(=O)c3ccccc3c2=O)c(=O)n(-c2ccccc2)n1C	-4	i	99	-1	3	/
COc1ccc(/C=C2/Sc3ccc(C(=O)NCCN4CCCCCC4)cc3NC2=O)cc1	56*	i	/	-1	-20	-11
Cc1ccc(-c2c(C(=O)Nc3ccccc3C)c(C)[nH]c(=S)c2C#N)o1	31*	/	96	0	41	3
O=C(COc1ccc(/C=N/NC(=O)c2ccccc2O)cc1)Nc1ccc([N+](=O)[O-])cc1	40*	i	127	0	50*	-2
Cc1c(Cl)cccc1NC(=O)NCc1ccccn1	2	i	99	0	-6	/
O=C(O)CSCC(=O)N1CCN(S(=O)(=O)c2ccccc2)CC1	5	i	100	-1	-2	/
Nc1c(C(=O)Nc2ccc(Br)cc2)sc2nc(-c3ccco3)ccc12	51*	i	89	0	34	10
S=c1[nH]nc(-c2cccs2)n1/N=C/c1cn(-c2ccccc2)nc1-c1cccs1	28	i	96	0	17	/
Cc1c(-c2cccc(Cl)c2)nc2ccccc2c1C(=O)OC/C(O)=C(\C#N)c1nc2ccccc2[nH]1	70*	i	79	0	15	-1
O=C(NC(Cc1c[nH]c2ccccc12)C(=O)N1CCOCC1)c1cccs1 (configuration not stated)	0	/	99	-1	0	/
COC(=O)c1ccc2nc(-c3ccc(F)cc3)c(Cc3cccc(Cl)c3)n2c1	4	/	/	-1	/	/
O=C(NC1CC1)C1CCN(S(=O)(=O)c2cc(Cl)ccc2Cl)CC1	-1	i	100	0	1	/
Cc1ccc2nc(NNC(=O)c3ccc(S(=O)(=O)N4CCc5ccccc5C4)cc3)sc2c1	59*	i	86	-1	38	56*
CNC(=O)COc1coc(CN2CCN(Cc3ccccc3)CC2)cc1=O	-5	i	97	0	0	/
CCCNC(=O)Cn1c(=O)/c(=C\c2ccc(-c3cccc([N+](=O)[O-])c3)o2)s/c1=C\C(=O)C(C)(C)C	35*	i	104	0	57*	10
CC(C)Cn1c(N)c(C=O)c(=O)n(C)c1=O	1	i	96	0	0	/
CC(=O)Nc1cc(-c2cccc(C(=O)N(C)C)c2)cn2c(-c3ccc(F)c(Cl)c3)cnc12	-1	/	/	0	/	/
SMILES	NadD block	Rce1 inh	Pemphigus Ab inh	Tb MetRS inh	core dimer inh	NadD inh conf
O=C(Cc1ccccc1)Nc1ccc(NC(=O)c2ccccc2)nc1	-10	i	98	1	2	/
CC[C@]12c3[nH]c4cc(-c5ccco5)ccc4c3CCN1C(=O)[C@@H](CC(=O)NCCC1=CCCCC1)C[C@@H]2C(=O)N1CCN(C(=O)c2ccco2)CC1	33*	/	103	-2	/	11
CNCc1ccccc1Sc1ccc(O)c(O)c1	5	i	57*	-1	0	/
O=C(COc1ccc(S(=O)(=O)N2CCOCC2)cc1Cl)N1CCCC1	0	i	77	0	9	/
COc1ccc(/C=N\NC(=O)c2ccccc2F)cc1COc1ccc(F)cc1F	-5	i	104	0	2	/
COc1ccccc1CNC(=O)COC(=O)c1cc(-c2ccco2)nc2ccccc12	46*	i	97	0	69*	39
N#Cc1c(SCc2c(Cl)cccc2Cl)nc(N)[nH]c1=S	30*	/	100	1	/	47*
Cc1noc(C)c1NC(=O)Nc1cccc2c1O[C@H](CN(C)S(=O)(=O)c1cccs1)[C@@H](C)CN([C@H](C)CO)C2=O	6	/	97	-2	/	/
COc1ccccc1OCCCOc1ccc([N+](=O)[O-])cc1Cl	-9	i	/	2	-2	/
COc1cc2c(cc1NC(=O)C(C)OC(=O)c1ccc(S(=O)(=O)Nc3ccccc3Cl)cc1)oc1ccccc12 (configuration not stated)	32*	i	91	1	36	2
CC1=C(C#N)C(NC(=O)c2ccco2)(C(F)(F)F)C(=O)N1 (configuration not stated)	-7	i	104	-2	-2	/
Cc1ccc(S(=O)(=O)C(C#N)c2nc3ccccc3nc2OCCO)cc1 (configuration not stated)	2	i	87	-1	-8	/
COc1ccc(/C=N\NC(=O)c2cc(O)c(O)c(O)c2)cc1COc1ccc(C(=O)OCC(C)C)cc1	60*	i	84	1	22	/
C/C(=C/CCC(C)[C@H]1CC[C@@]2(C)C3=C(CC[C@]12C)[C@@]1(C)CCC(=O)C(C)(C)[C@@H]1CC3)C(=O)O (some centres not stated)	45*	i	101	0	18	13
Cc1cccn2c(=O)c(/C=C(\C#N)S(=O)(=O)c3ccccc3)c(N3CCN(c4ccccc4)CC3)nc12	43*	i	/	-1	41	1
CN(C)Cc1nc2ccccc2c(=O)n1Cc1nc(-c2cccc([N+](=O)[O-])c2)cs1	-3	i	101	-1	-1	/
CC(=O)NCCNc1nc(NC(C)C)nc2cc(-c3ccccc3)sc12	0	/	/	2	/	/
